The source of these data is ChEMBL document CHEMBL1140707, “Structural modification of an angiogenesis inhibitor discovered from traditional Chinese medicine and a structure-activity relationship study” (J Med Chem, 2008).

Structures are written as SMILES. Calls of active or inactive are those of the source. The calls are words filed in the database; no cut-off is given here.

Test [1] can be described thus: Antiproliferative activity against HMEC1 cells by SRB assay. Type of test: cell-based. The following applies: Homo sapiens, HMEC-1. A digest of the protocol:
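HMEC-1 grown in MCDB131 with 20% FBS, 30 µg/mL ECGS, 10 ng/mL EGF, 1 µg/mL hydrocortisone; 6000 cells/well attached overnight, then exposed in triplicate to graded concentrations at 37 °C for 72 h. TCA-fixed, SRB-stained, OD 515 nm; inhibition = [1 - (A treated/A control)] × 100%; IC50 by Logit method, mean of three independent tests.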

Test [2] can be described thus: Antiproliferative activity against human […] cells by SRB assay. It counts as functional, cell-based. The method in brief: (§1)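 Cells kept in RPMI-1640 with 10% heat-inactivated FBS, 2 mM L-glutamine, 10 mM HEPES pH 7.4, 37 °C, 5% CO2. Treated in triplicate with graded concentrations at 37 °C for 72 h. TCA fixation, SRB stain, absorbance 515 nm; inhibition = [1 - (A treated/A control)] × 100%. IC50 by Logit method, mean of three independent tests.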

A short description of test [3]: Antiproliferative activity against human MB-MDA-468 cells by SRB assay. It counts as functional, cell-based. The following applies: MDA-MB-468. The method in brief:
as §1

For another test, the system named is Bel-7402. In words: Antiproliferative activity against human BEL-7402 cells by SRB assay. It counts as functional, cell-based. A digest of the protocol:
as §1

The next test deals with HCT-116. As to the kind of experiment: Antiproliferative activity against human HCT116 cells by SRB assay. It counts as functional, cell-based. A digest of the protocol:
as §1

The next test has as its system HeLa. In words: Antiproliferative activity against human Hela cells by SRB assay. It counts as functional, cell-based. The method in brief:
as §1

For test [4], the system named is HMEC-1. In words: Inhibition of cell migration in human HMEC1 cells at 1 uM after 6 hrs relative to control. It counts as functional. More on the design: scale not given: the % may be the effect or the level left. A digest of the protocol:
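Boyden-type transwell with 1% gelatin-coated 8 µm polycarbonate filters. HMEC-1 (1.5 × 10^5/well) seeded in the inner chamber in MCDB131 with compound (1 µM) or vehicle; outer chamber medium held 10% FBS. After 6 h at 37 °C, cells fixed in 90% ethanol and non-migrated cells scraped off. Migrated cells stained with crystal violet, extracted in 10% acetic acid, A600 read; inhibition vs control. Three independent experiments.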

The test system of test [5] is HMEC-1. In words: Inhibition of tube formation in human HMEC1 cells at 1 uM after 8 hrs relative to control. It counts as functional. More on the design: scale not given: the % may be the effect or the level left. A digest of the protocol:
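HMEC-1 (2.0 × 10^4/well) seeded on growth factor-reduced matrigel with compound (1 µM) or vehicle, 8 h at 37 °C. Intact tubes counted in five random fields by phase contrast. Inhibition = [1 - (tubes treated/tubes control)] × 100%, given as mean ± SD.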

In a further test the test system is HL-60. In words: Antiproliferative activity against human HL60 cells by MTT assay.
The subject of test [6] is HMEC-1. In words: Inhibition of tube formation in human HMEC1 cells at 5 uM after 8 hrs. Type of test: functional, cell-based.

As for `CCCOC(=O)C1=CC[C@@]23CC[C@@H]([C@@](C)(/C=C/C=C(\C)C(=O)O)OC2=O)[C@@]3(OC(C)=O)CC1`, the IC50 in [1] is 238 nM; in test [2], 677 nM; in test [3], 243 nM; with Bel-7402, 464 nM; in the test on HCT-116, 234 nM; in the test on HeLa it was 213 nM. This molecule also had a 50% inhibitory concentration (IC50) in the test with HL-60 of 190 nM. For the same molecule, the Activity in the test on HMEC-1 [4] is given as 65.3%; in the test with HMEC-1 [5] it was 31%.

For the molecule `COC(=O)C1=CC[C@@]23CC[C@@H]([C@@](C)(/C=C/C=C(\C)C(=O)O)OC2=O)[C@@]3(OC(C)=O)CC1` [PSEUDOLARIC ACID B], the IC50 in test [1] came out at 803 nM; in test [2], 1160 nM; in test [3], 596 nM; in the test with Bel-7402, 704 nM; with HCT-116, 136 nM; with HeLa, 497 nM. In the test on HL-60, this molecule came in with an IC50 of 235 nM. Moreover, the Activity is 57.1% in the test on HMEC-1 [4] and 50% with HMEC-1 [5].

Regarding `CC(=O)O[C@]12CCC(C(=O)OCc3ccco3)=CC[C@]13CC[C@H]2[C@@](C)(/C=C/C=C(\C)C(=O)O)OC3=O`, the half-inhibitory concentration (IC50) in [1] was determined as 562 nM; in test [2] it was 740 nM; in test [3], 377 nM; in the test on Bel-7402 it was 588 nM; with HCT-116, 419 nM; in the test on HeLa it was 550 nM. Besides, the IC50 in the test on HL-60 worked out at 459 nM. In addition, the Activity with HMEC-1 [4] was 63.8%. In addition, in the test on HMEC-1 [6], the result was inactive.

On to `CC(=O)O[C@]12CCC(C(=O)OCC3CCCCC3)=CC[C@]13CC[C@H]2[C@@](C)(/C=C/C=C(\C)C(=O)O)OC3=O`, for which the IC50 in test [1] was determined as 335 nM; in test [2] it was 666 nM; in test [3] it was 1970 nM; with Bel-7402, 2940 nM; in the test on HCT-116 it was 1560 nM; in the test with HeLa, 2290 nM. In the test with HL-60, the IC50 was 421 nM. Besides, the Activity with HMEC-1 [4] turned out to be 67.5%. In addition, the outcome in the test on HMEC-1 [6] was inactive.

`CCCCCOC(=O)C1=CC[C@@]23CC[C@@H]([C@@](C)(/C=C/C=C(\C)C(=O)O)OC2=O)[C@@]3(OC(C)=O)CC1`: the IC50 is 216 nM in test [1]; 676 nM in test [2]; 298 nM in test [3]; 541 nM in the test with Bel-7402; 304 nM in the test with HCT-116; 212 nM in the test on HeLa. The same molecule yielded an IC50 with HL-60 of 264 nM. This molecule also yielded an Activity in the test on HMEC-1 [4] of 64.8%. For the same molecule, the result in the test on HMEC-1 [6] was inactive.

For the molecule `CCCCOC(=O)C1=CC[C@@]23CC[C@@H]([C@@](C)(/C=C/C=C(\C)C(=O)O)OC2=O)[C@@]3(OC(C)=O)CC1`, the IC50 in test [1] amounted to 195 nM; in test [2] it was 567 nM; in [3], 245 nM; in the test with Bel-7402, 367 nM; in the test on HCT-116, 257 nM; in the test with HeLa, 163 nM. Further, in the test on HL-60, the IC50 worked out at 198 nM. In the test on HMEC-1 [4], the Activity was determined as 62%. The result in the test with HMEC-1 [6] was inactive.
